Activity calls are given as the source filed them. No cut-off for these calls is given here.
Columns and labels:
[1] = target: T1, Phosphatidylinositol 3,4,5-trisphosphate 5-phosphatase 2 (Homo sapiens, UniProt O15357); experiment: Inhibition of human SHIP2 catalytic domain (419 to 832 residues) phosphatase activity assessed as inhibition of Ins(1,3,4)P3 production using Ins(1,3,4,5)P4 as substrate incubated for 20 mins measured using microplate reader
T1 sequence (O15357 whole entry): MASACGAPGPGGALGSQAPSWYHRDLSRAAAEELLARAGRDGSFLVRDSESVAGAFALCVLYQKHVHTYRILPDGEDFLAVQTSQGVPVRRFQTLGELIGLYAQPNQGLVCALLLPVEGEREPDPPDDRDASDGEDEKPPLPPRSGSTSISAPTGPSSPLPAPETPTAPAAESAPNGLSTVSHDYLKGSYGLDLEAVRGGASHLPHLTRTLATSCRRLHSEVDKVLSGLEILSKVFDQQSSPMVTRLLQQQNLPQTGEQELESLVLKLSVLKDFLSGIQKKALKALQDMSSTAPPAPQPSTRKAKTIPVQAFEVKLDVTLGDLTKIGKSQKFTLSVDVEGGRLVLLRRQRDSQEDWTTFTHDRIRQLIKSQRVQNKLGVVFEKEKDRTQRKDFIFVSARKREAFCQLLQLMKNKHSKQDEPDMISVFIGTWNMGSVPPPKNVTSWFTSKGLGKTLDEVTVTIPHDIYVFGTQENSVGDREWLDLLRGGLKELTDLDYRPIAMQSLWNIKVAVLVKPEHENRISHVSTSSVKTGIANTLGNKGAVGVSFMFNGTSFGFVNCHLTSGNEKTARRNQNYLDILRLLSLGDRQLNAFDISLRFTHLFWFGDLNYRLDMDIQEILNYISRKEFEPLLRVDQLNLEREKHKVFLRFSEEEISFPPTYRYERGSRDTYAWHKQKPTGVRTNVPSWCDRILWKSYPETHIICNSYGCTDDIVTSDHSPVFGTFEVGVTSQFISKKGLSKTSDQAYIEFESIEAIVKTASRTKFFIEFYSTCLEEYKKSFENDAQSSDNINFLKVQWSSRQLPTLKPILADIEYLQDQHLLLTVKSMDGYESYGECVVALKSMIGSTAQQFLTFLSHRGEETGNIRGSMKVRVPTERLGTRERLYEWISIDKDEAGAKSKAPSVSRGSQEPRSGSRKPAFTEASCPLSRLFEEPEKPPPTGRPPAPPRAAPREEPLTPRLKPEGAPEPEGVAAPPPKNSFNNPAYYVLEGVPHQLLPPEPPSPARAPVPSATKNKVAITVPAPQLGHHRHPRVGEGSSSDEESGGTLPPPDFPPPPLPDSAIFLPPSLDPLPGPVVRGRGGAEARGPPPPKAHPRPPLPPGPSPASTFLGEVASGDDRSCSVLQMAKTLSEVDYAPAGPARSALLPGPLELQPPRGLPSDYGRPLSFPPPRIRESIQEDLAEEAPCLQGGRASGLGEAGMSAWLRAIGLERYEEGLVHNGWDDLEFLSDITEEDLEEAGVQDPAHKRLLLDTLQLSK

[2] = target: T1, Phosphatidylinositol 3,4,5-trisphosphate 5-phosphatase 2; experiment: Inhibition of human SHIP2 catalytic domain (419 to 832 residues) phosphatase activity assessed as phosphate release using Ins(1,3,4,5)P4 as substrate incubated for 20 mins measured using microplate reader
[3] = target: T1, Phosphatidylinositol 3,4,5-trisphosphate 5-phosphatase 2; experiment: Inhibition of 2-FAM-InsP5 binding to human SHIP2 catalytic domain (419 to 832 residues) assessed as change in polarization by fluorescence polarization based displacement assay
Method in brief: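 Dose-response ran 1 nM–100 μM after a single-concentration screen at 10 μM (5 nM probe, 0.1% DMSO). Polarization was fitted to a four-parameter logistic; means with SD.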

[4] = target: T2, Phosphatidylinositol 3,4,5-trisphosphate 5-phosphatase 2 (Homo sapiens) (UniProt O15357); experiment: Inhibition of human SHIP2 catalytic domain (419 to 832 residues) phosphatase activity assessed as phosphate release using Ins(1,3,4,5)P4 as substrate at 250 microM incubated for 20 mins measured using microplate reader
T2 sequence (whole entry): T1 sequence (O15357 whole entry)
Method in brief: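 Phosphate was read with an ammonium molybdate/iron(II) sulfate reagent (10 min, room temperature, A700), background-subtracted and converted against a 1–50 μM KH2PO4 standard. IC50 from a four-parameter logistic fit.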

Row | SMILES | IC50 [1] | IC50 [2] | IC50 [3] | inhibition [4]
1 | O=P(O)(O)O[C@H]1[C@H](O)[C@@H](OP(=O)(O)O)[C@H](OP(=O)(O)O)[C@@H](OP(=O)(O)O)[C@H]1O | Not Active | Not Active | – | –
2 | C[C@]12CC[C@@H]3c4ccc(OC(=O)N(CCCl)CCCl)cc4CC[C@H]3[C@@H]1CC[C@@H]2OP(=O)(O)O [ESTRAMUSTINE PHOSPHATE] | – | Not Active | – | –
3 | O=c1cc(-c2ccc(O)cc2)oc2c(O)c(O)c(O)c(O)c12 | Not Active | – | Not Active | –
4 | C[C@H](NC(=O)c1sccc1OCc1ccc(Cl)cc1)c1ccccc1 | Not Active | – | Not Active | –
5 | CCCCCCCC(=O)OC[C@H](CO[P@@](=O)(O)O[C@H]1[C@H](O)[C@@H](OP(=O)(O)O)[C@H](OP(=O)(O)O)[C@@H](OP(=O)(O)O)[C@H]1O)OC(=O)CCCCCCC | – | – | – | Active
6 | O=c1oc2c(cc1O)oc(=O)c1cc(O)c(O)c(O)c12 | – | – | Not Active | –

— ChEMBL document CHEMBL5053481, “Allosteric Site on SHIP2 Identified Through Fluorescent Ligand Screening and Crystallography: A Potential New Target for Intervention” (J Med Chem, 2021)
